In brackets after ≈: the same amount, converted by molar mass.
Key:
Salmonella typhi = assay: Antibacterial activity against Salmonella typhi MTCC 98 assessed as growth inhibition after overnight incubation by NCCLS broth microdilution method; format: functional, Salmonella enterica subsp. enterica serovar Typhi; settings: Salmonella enterica
Vibrio cholerae = assay: Antibacterial activity against Vibrio cholerae MTCC 3906 assessed as growth inhibition after overnight incubation by NCCLS broth microdilution method; format: functional
Escherichia coli = assay: Antibacterial activity against Escherichia coli MTCC 443 assessed as growth inhibition after overnight incubation by NCCLS broth microdilution method; format: functional
How it was run: (§1)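 Broth microdilution per NCCLS in Mueller Hinton broth, compounds diluted in DMSO. Primary screen at 500, 250 and 200 µg/mL; actives retested at 100, 62.5, 50, 25 and 12.5 µg/mL. Tubes incubated overnight at 37 °C. […] Non-growing tubes subcultured overnight at 37 °C to judge bacteriostatic versus bactericidal action.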

Streptococcus pneumoniae = assay: Antibacterial activity against Streptococcus pneumoniae MTCC 1936 assessed as growth inhibition after overnight incubation by NCCLS broth microdilution method; format: functional; how it was run: as §1
Bacillus subtilis = assay: Antibacterial activity against Bacillus subtilis MTCC 441 assessed as growth inhibition after overnight incubation by NCCLS broth microdilution method; format: functional; how it was run: as §1
Clostridium tetani = assay: Antibacterial activity against Clostridium tetani MTCC 449 assessed as growth inhibition after overnight incubation by NCCLS broth microdilution method; format: functional
[1] = Antioxidant activity of the compound assessed as ascorbic acid equivalent of ferric tripyridyl triazine reducing activity at 200 ug/mL after 15 mins by FRAP assay; format: functional
How it was run: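 FRAP, modified Benzie and Strain method. Fe(III)-TPTZ reagent made with TPTZ in 40 mM HCl, FeCl3 solution and acetate buffer pH 3.6. 200 µL sample solution mixed with 3 mL reagent and held 15 min at 37 °C. Fe(II)-TPTZ read at 593 nm against an ascorbic acid standard, expressed as ascorbic acid equivalents (mmol/100 g compound).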

Aspergillus fumigatus = assay: Antifungal activity against Aspergillus fumigatus MTCC 3008 assessed as growth inhibition after overnight incubation by NCCLS broth microdilution method; format: functional; how it was run: as §1
Candida albicans = assay: Antifungal activity against Candida albicans MTCC 227 assessed as growth inhibition after overnight incubation by NCCLS broth microdilution method; format: functional; how it was run: as §1
[2] = test system: Mycobacterium tuberculosis; assay: Antitubercular activity against Mycobacterium tuberculosis H37Rv assessed as growth inhibition at 250 ug/mL after 12 to 28 days by Lowenstein-Jensen method relative to control; format: functional; settings: read-out: GI
How it was run: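 Modified Lowenstein-Jensen method. Compound at 250 in DMSO added to liquid L-J medium, then sterilized by inspissation and incubated 24 h at 37 °C. Streaked with H37Rv harvested in 0.85% saline (5 × 10⁴ bacilli/tube) and incubated at 37 °C. Colonies read at 12, 22 and 28 days versus drug-free control; no colonies or <20 colonies scored as inhibition.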

Compound: O=C(N[C@H](CO)[C@H](O)c1ccc([N+](=O)[O-])cc1)C(Cl)Cl [CHLORAMPHENICOL]
- MIC (Salmonella typhi): 50 µg/mL (≈ 155 µM)
- MIC (Vibrio cholerae): 50 µg/mL (≈ 155 µM)
- MIC (Escherichia coli): 50 µg/mL (≈ 155 µM)
- MIC (Streptococcus pneumoniae): 50 µg/mL (≈ 155 µM)
- MIC (Bacillus subtilis): 50 µg/mL (≈ 155 µM)
- MIC (Clostridium tetani): 50 µg/mL (≈ 155 µM)

Compound: N#CC1=C(N)N(c2ccc(F)c(F)c2)C2=C(C(=O)CCC2)C1c1cc2ccccc2nc1Oc1ccc(C#N)cc1 (stereo unspecified)
- Activity [1]: 193 equiv
- MIC (Salmonella typhi): 125 µg/mL (≈ 229 µM)
- MIC (Aspergillus fumigatus): > 1000 µg/mL
- MIC (Vibrio cholerae): 100 µg/mL (≈ 183 µM)
- MIC (Candida albicans): 250 µg/mL (≈ 458 µM)
- inhibition of growth at 250 µg/mL [2]: 75%
- MIC (Escherichia coli): 100 µg/mL (≈ 183 µM)
- MIC (Streptococcus pneumoniae): 100 µg/mL (≈ 183 µM)
- MIC (Bacillus subtilis): 250 µg/mL (≈ 458 µM)
- MIC (Clostridium tetani): 100 µg/mL (≈ 183 µM)

Compound: COc1ccc2nc(Oc3ccc(C#N)cc3)c(C=O)cc2c1
- Activity [1]: 47 equiv
- MIC (Salmonella typhi): 100 µg/mL (≈ 329 µM)
- MIC (Aspergillus fumigatus): 1000 µg/mL (≈ 3290 µM)
- MIC (Vibrio cholerae): 250 µg/mL (≈ 822 µM)
- MIC (Candida albicans): 1000 µg/mL (≈ 3290 µM)
- inhibition of growth at 250 µg/mL [2]: 11%
- MIC (Escherichia coli): 250 µg/mL (≈ 822 µM)
- MIC (Streptococcus pneumoniae): 200 µg/mL (≈ 657 µM)
- MIC (Bacillus subtilis): 250 µg/mL (≈ 822 µM)
- MIC (Clostridium tetani): 200 µg/mL (≈ 657 µM)

Compound: NYSTATIN
- MIC (Aspergillus fumigatus): 100 µg/mL
- MIC (Candida albicans): 100 µg/mL

Compound: COC1=CC(=O)C[C@@H](C)[C@]12Oc1c(Cl)c(OC)cc(OC)c1C2=O [GRISEOFULVIN]
- MIC (Aspergillus fumigatus): 100 µg/mL (≈ 283 µM)
- MIC (Candida albicans): 500 µg/mL (≈ 1420 µM)

Compound: N#CC1=C(N)N(c2cccc(C(F)(F)F)c2)C2=C(C(=O)CCC2)C1c1cc2ccccc2nc1Oc1ccc(C#N)cc1 (stereo unspecified)
- Activity [1]: 270 equiv
- MIC (Salmonella typhi): 250 µg/mL (≈ 433 µM)
- MIC (Aspergillus fumigatus): 1000 µg/mL (≈ 1730 µM)
- MIC (Vibrio cholerae): 250 µg/mL (≈ 433 µM)
- MIC (Candida albicans): 1000 µg/mL (≈ 1730 µM)
- inhibition of growth at 250 µg/mL [2]: 52%
- MIC (Escherichia coli): 200 µg/mL (≈ 346 µM)
- MIC (Streptococcus pneumoniae): 125 µg/mL (≈ 216 µM)
- MIC (Bacillus subtilis): 100 µg/mL (≈ 173 µM)
- MIC (Clostridium tetani): 250 µg/mL (≈ 433 µM)

Compound: Cc1ccc2nc(Oc3ccc(C#N)cc3)c(C=O)cc2c1
- Activity [1]: 16 equiv
- MIC (Salmonella typhi): 125 µg/mL (≈ 434 µM)
- MIC (Aspergillus fumigatus): 250 µg/mL (≈ 867 µM)
- MIC (Vibrio cholerae): 125 µg/mL (≈ 434 µM)
- MIC (Candida albicans): > 1000 µg/mL
- inhibition of growth at 250 µg/mL [2]: 26%
- MIC (Escherichia coli): 62.5 µg/mL (≈ 217 µM)
- MIC (Streptococcus pneumoniae): 200 µg/mL (≈ 694 µM)
- MIC (Bacillus subtilis): 100 µg/mL (≈ 347 µM)
- MIC (Clostridium tetani): 100 µg/mL (≈ 347 µM)

Compound: COc1ccc2nc(Oc3ccc(C#N)cc3)c(C3C(C#N)=C(N)N(c4cc(F)ccc4F)C4=C3C(=O)CC(C)(C)C4)cc2c1 (stereo unspecified)
- Activity [1]: 25.4 equiv
- MIC (Salmonella typhi): 250 µg/mL (≈ 414 µM)
- MIC (Aspergillus fumigatus): > 1000 µg/mL
- MIC (Vibrio cholerae): 200 µg/mL (≈ 331 µM)
- MIC (Candida albicans): > 1000 µg/mL
- inhibition of growth at 250 µg/mL [2]: 54%
- MIC (Escherichia coli): 200 µg/mL (≈ 331 µM)
- MIC (Streptococcus pneumoniae): 250 µg/mL (≈ 414 µM)
- MIC (Bacillus subtilis): 250 µg/mL (≈ 414 µM)
- MIC (Clostridium tetani): 200 µg/mL (≈ 331 µM)

Compound: CC1(C)S[C@@H]2[C@H](NC(=O)[C@H](N)c3ccccc3)C(=O)N2[C@H]1C(=O)O [AMPICILLIN]
- MIC (Salmonella typhi): 100 µg/mL (≈ 286 µM)
- MIC (Vibrio cholerae): 100 µg/mL (≈ 286 µM)
- MIC (Escherichia coli): 100 µg/mL (≈ 286 µM)
- MIC (Streptococcus pneumoniae): 100 µg/mL (≈ 286 µM)
- MIC (Bacillus subtilis): 250 µg/mL (≈ 715 µM)
- MIC (Clostridium tetani): 250 µg/mL (≈ 715 µM)

Compound: N#Cc1ccc(Oc2nc3ccccc3cc2C=O)cc1
- Activity [1]: 19.2 equiv
- MIC (Salmonella typhi): 100 µg/mL (≈ 365 µM)
- MIC (Aspergillus fumigatus): 500 µg/mL (≈ 1820 µM)
- MIC (Vibrio cholerae): 250 µg/mL (≈ 911 µM)
- MIC (Candida albicans): 1000 µg/mL (≈ 3650 µM)
- inhibition of growth at 250 µg/mL [2]: 42%
- MIC (Escherichia coli): 100 µg/mL (≈ 365 µM)
- MIC (Streptococcus pneumoniae): 250 µg/mL (≈ 911 µM)
- MIC (Bacillus subtilis): 200 µg/mL (≈ 729 µM)
- MIC (Clostridium tetani): 250 µg/mL (≈ 911 µM)

Compound: Cc1ccc2nc(Oc3ccc(C#N)cc3)c(C3C(C#N)=C(N)N(c4ccc(F)c(F)c4)C4=C3C(=O)CC(C)(C)C4)cc2c1 (stereo unspecified)
- Activity [1]: 122 equiv
- MIC (Salmonella typhi): 250 µg/mL (≈ 425 µM)
- MIC (Aspergillus fumigatus): 1000 µg/mL (≈ 1700 µM)
- MIC (Vibrio cholerae): 250 µg/mL (≈ 425 µM)
- MIC (Candida albicans): > 1000 µg/mL
- inhibition of growth at 250 µg/mL [2]: 32%
- MIC (Escherichia coli): 200 µg/mL (≈ 340 µM)
- MIC (Streptococcus pneumoniae): 200 µg/mL (≈ 340 µM)
- MIC (Bacillus subtilis): 250 µg/mL (≈ 425 µM)
- MIC (Clostridium tetani): 250 µg/mL (≈ 425 µM)

Compound: N#CC1=C(N)N(c2cc(F)ccc2F)C2=C(C(=O)CCC2)C1c1cc2ccccc2nc1Oc1ccc(C#N)cc1 (stereo unspecified)
- Activity [1]: 16.4 equiv
- MIC (Salmonella typhi): 250 µg/mL (≈ 458 µM)
- MIC (Aspergillus fumigatus): 250 µg/mL (≈ 458 µM)
- MIC (Vibrio cholerae): 200 µg/mL (≈ 367 µM)
- MIC (Candida albicans): > 1000 µg/mL
- inhibition of growth at 250 µg/mL [2]: 10%
- MIC (Escherichia coli): 100 µg/mL (≈ 183 µM)
- MIC (Streptococcus pneumoniae): 250 µg/mL (≈ 458 µM)
- MIC (Bacillus subtilis): 100 µg/mL (≈ 183 µM)
- MIC (Clostridium tetani): 125 µg/mL (≈ 229 µM)

Compound: CC1(C)CC(=O)C2=C(C1)N(c1cc(F)ccc1F)C(N)=C(C#N)C2c1cc2cc(Cl)ccc2nc1Oc1ccc(C#N)cc1 (stereo unspecified)
- Activity [1]: 2.17 equiv
- MIC (Salmonella typhi): 125 µg/mL (≈ 206 µM)
- MIC (Aspergillus fumigatus): > 1000 µg/mL
- MIC (Vibrio cholerae): 250 µg/mL (≈ 411 µM)
- MIC (Candida albicans): 1000 µg/mL (≈ 1640 µM)
- inhibition of growth at 250 µg/mL [2]: 87%
- MIC (Escherichia coli): 250 µg/mL (≈ 411 µM)
- MIC (Streptococcus pneumoniae): 250 µg/mL (≈ 411 µM)
- MIC (Bacillus subtilis): 100 µg/mL (≈ 164 µM)
- MIC (Clostridium tetani): 125 µg/mL (≈ 206 µM)

Reference: ChEMBL document CHEMBL2375307, “Synthesis and identification of β-aryloxyquinoline based diversely fluorine substituted N-aryl quinolone derivatives as a new class of antimicrobial, antituberculosis and antioxidant agents” (Eur J Med Chem, 2013)
